The values below come from ChEMBL document CHEMBL1124957, “6-Benzoxazinylpyridazin-3-ones: potent, long-acting positive inotrope and peripheral vasodilator agents” (J Med Chem, 1990).

In test [1] the test system is Canis familiaris. The experiment in a line: Mean arterial blood pressure (MAP) in dog after intravenous dose of 0.075 mg/kg. The test is classed as functional, Canis lupus familiaris. In short, it runs like this: (§1)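 Dopamine standard (10–15 μg/kg/min, 3 min) checked inotropic responsiveness. Compounds dissolved in DMF, diluted to 10% final in saline; stepwise 3–4 increasing doses, each infused over 5 min after prior peak. CF, MAP, HR expressed as % change from predrug control vs cumulative dose.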

In test [2] the test system is Canis familiaris. The experiment in a line: Effective dose required to increase the myocardial contractile force (CF) 50% above base line when administered intravenously. The test is classed as functional. The conditions noted are these: Canis lupus familiaris, Myocardium, iv. The method, boiled down:
as §1

For test [3], the target named is phosphodiesterase fraction III (Canis familiaris). The experiment in a line: Inhibition of cardiac phosphodiesterase-3 isolated from canine heart.
For test [4], the system named is Canis familiaris. As to the kind of experiment: Heart rate (HR) in dog after intravenous dose of 0.010 mg/kg. The conditions noted are these: dose 0.075 mg/kg, in the assay text read “0.075 mg/kg” for “0.010 mg/kg”. It is filed as functional, Canis lupus familiaris. In short, it runs like this: (§2)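 Anesthetized adult mongrel dogs (sodium pentobarbital 45 mg/kg ip), artificially respired; MAP from cannulated femoral artery, infusion into femoral vein. Dopamine standard (10–15 μg/kg/min, 3 min) checked inotropic responsiveness. Compounds dissolved in DMF, diluted to 10% final in saline; stepwise 3–4 increasing doses, each infused over 5 min after prior peak. CF, MAP, HR expressed as % change from predrug control vs cumulative dose.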

For test [5], the system named is Canis familiaris. The experiment in a line: Myocardial contractile force (CF) in dog after intravenous dose of 0.075 mg/kg. It is filed as functional, Canis lupus familiaris, Myocardium. The method, boiled down:
as §1

Test [6] has as its system Canis familiaris. As to the kind of experiment: Myocardial contractile force (CF) in dog after intravenous dose of 1.875 mg/kg. It is filed as functional, Canis lupus familiaris, Myocardium. In short, it runs like this: as §2
In test [7] the test system is Canis familiaris. The experiment in a line: Intravenous dose required to increase contractile force (inotropic effect) by 50%. It is filed as functional. The conditions noted are these: Canis lupus familiaris. The method, boiled down: as §2
Test [8] has as its system Canis familiaris. As to the kind of experiment: Heart rate in dog following 1.875 mg/kg i.v. administration. It is filed as functional, Canis lupus familiaris. The conditions noted are these: route intravenous. In short, it runs like this:
as §2

The test system of test [9] is Canis familiaris. As to the kind of experiment: Mean arterial blood pressure in dog following 1.875 mg/kg i.v. administration. It is filed as functional, Canis lupus familiaris. The conditions noted are these: route intravenous. The method, boiled down: as §2
In test [10] the test system is Canis familiaris. The experiment in a line: Heart rate (HR) in dog after intravenous dose of 0.100 mg/kg. The conditions noted are these: dose 0.1 mg/kg. It is filed as functional, Canis lupus familiaris. In short, it runs like this: as §2
Test [11] concerns Canis familiaris. As to the kind of experiment: Mean arterial blood pressure (MAP) in dog after intravenous dose of 0.100 mg/kg. The test is classed as functional, Canis lupus familiaris. The conditions noted are these: dose 0.1 mg/kg. In short, it runs like this: as §2
For test [12], the system named is Canis familiaris. As to the kind of experiment: Myocardial contractile force (CF) in dog after intravenous dose of 0.100 mg/kg. The test is classed as functional, Canis lupus familiaris, Myocardium. The following applies: dose 0.1 mg/kg. The method, boiled down: as §2
Test [13] can be described thus: Index of contractility was determined as the ratio of % of dP/dtmax in conscious dog after (po) administration of 0.10 mg/kg. It is filed as functional. The conditions noted are these: dose 0.1 mg/kg. The method, boiled down:
(§3)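 Conscious dogs, instrumented earlier with an LV Konigsberg pressure transducer through a left thoracotomy, with ≥1 week recovery and trained to lie quietly. LV dP/dtmax derived as the contractility index; baseline MAP, HR, dP/dtmax taken first. Compound suspended in 0.1% methylcellulose (10 mL) and given by gavage through a gastric tube. Response recorded as % change, also at 8 h.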

For test [14], the system named is Canis familiaris. The experiment in a line: Percent change in activity 8 hr after peroral administration in conscious dog at 0.10 mg/kg. The test is classed as functional, Canis lupus familiaris. The conditions noted are these: dose 0.1 mg/kg; route oral. In short, it runs like this: as §3
The nature of test [15]: Index of contractility was determined as the ratio of % of dP/dtmax in conscious dog after (po) administration of a dose of 0.01 mg/kg. It is filed as functional. In short, it runs like this: as §3
For test [16], the system named is Canis familiaris. As to the kind of experiment: Heart rate (HR) in dog after intravenous dose of 0.075 mg/kg. The test is classed as functional, Canis lupus familiaris. The method, boiled down:
as §1

Test [17] concerns Canis familiaris. As to the kind of experiment: Percent change in activity 8 hr after peroral administration in conscious dog at 0.30 mg/kg. The test is classed as functional, Canis lupus familiaris. The following applies: dose 0.3 mg/kg; route oral. In short, it runs like this:
as §3

A short description of test [18]: Index of contractility was determined as the ratio of % of dP/dtmax in conscious dog after (po) administration of 0.30 mg/kg. The test is classed as functional. The following applies: dose 0.3 mg/kg. The method, boiled down: as §3

Consider `CC1(C)C(=O)Nc2ccc(C3=NNC(=O)CC3)cc21` [INDOLIDAN], for which the Activity in test [1] is on record as -27; in test [4], 32; in test [5] it was 110. Also, in [2], it took a dose of 0.0084 mg/kg to reach the 50% effect level (ED50). Further, in [3], the IC50 stood at 7 µM.
Regarding `CN1C(=O)C(C)(C)Oc2ccc(C3=NNC(=O)CC3)cc21`, the Activity in test [6] was 125; in test [8], 8; in test [9] it was -12. The ED50 in test [7] was determined as 0.8 mg/kg. Also, the IC50 in test [3] came to 36 µM.
For `Cc1[nH]c(=O)c(C#N)cc1-c1ccncc1` [MILRINONE], the Activity in [10] is on record as 15; in test [11], -13; in [12] it was 105. In test [2], this molecule had an ED50 of 0.022 mg/kg.
Turning to `CC1CC(=O)NN=C1c1ccc2c(c1)OCC(=O)N2` (centres undefined) [BEMORADAN], the Ratio in test [13] was found to be 85%; in test [15] it was 43%; in test [18] it was 130%. Further, the figures for the Change in test [14] and in test [17] were 31% and 65%, respectively. The Activity is 25 in test [16], -21 in [1] and 127 in test [5]. Moreover, the 50% effect level in test [2] (ED50) was put at a dose of 0.0054 mg/kg. In addition, the IC50 in test [3] came to 0.3 µM.
